Data from ChEMBL document CHEMBL1123464, “Analogues of platelet activating factor. 5. Multiple oxygen substitution of the alkoxy chain” (J Med Chem, 1986).

How the values were obtained:
[1] = species: Oryctolagus cuniculus; test: Compound was evaluated in rabbit-platelet rich plasma (PRP) for the molar concentration required to produce 50% of maximum aggregation; assay type: functional
How it was run: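 Rabbit platelet-rich plasma; aggregation dose-response curves over 10^-4 to 10^-9 M, two to six replicates per dose level; EC50 is the molar concentration giving 50% of the compound's own maximum aggregation; n counts independent curve determinations.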

[2] = species: Oryctolagus cuniculus; test: Compound was evaluated in rabbit-platelet rich plasma (PRP) for the maximum aggregation response observed 6.8*10e-6 molar concentration; assay type: functional
[3] = system: Rattus norvegicus; test: Compound was evaluated in spontaneous hypertensive rats (SHR) for the intravenous dose required to decrease mean arterial blood pressure (MABP) 50 mmHg; assay type: functional, Artery
How it was run: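 Spontaneously hypertensive rats, intravenous dosing; mean arterial blood pressure monitored; dose lowering MABP by 50 mmHg extrapolated from the dose-response curve.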

[4] = Ratio value is (MAPB/platelet EC50)*10e-8; assay type: functional
How it was run: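 Selectivity index: intravenous hypotensive dose (SHR, 50 mmHg MABP drop) divided by rabbit PRP aggregation EC50; compared against racemic C16-PAF standard to judge separation of hypotensive and aggregatory effects.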

[5] = species: Oryctolagus cuniculus; test: Compound was evaluated in rabbit-platelet rich plasma (PRP) for the maximum aggregation response observed at 1.9*10e-4 molar concentration; assay type: functional

Structure (SMILES) | EC50 [1] [nM] | Max aggregation [2] | Dose [3] [mg/kg] | Ratio [4] | Max aggregation [5]
CCCCCCCCCCCCCCCCOCC(COP(=O)([O-])OCC[N+](C)(C)C)OC(C)=O (configuration not stated) [PLATELET ACTIVATING FACTOR] | 26.5 | 71 | 0.00125 | 0.47 | 
CCCCCCCCCCOCCOCCOCC(COP(=O)([O-])OCC[N+](C)(C)C)OC(C)=O (configuration not stated) | 130 |  | 0.0129 | 0.99 | 61
COCCOCCOCCCCCCCCOCC(COP(=O)([O-])OCC[N+](C)(C)C)OC(C)=O (configuration not stated) | 5300 |  | 0.0805 | 0.15 | 67
